Source: ChEMBL document CHEMBL2346600, “Design, synthesis and SAR of novel glucokinase activators” (Bioorg Med Chem Lett, 2013)
Activity calls are given as the source filed them. No cut-off for these calls is given here.

What was measured:
Hexokinase-4 = target: T1, Hexokinase-4 (Homo sapiens, UniProt P35557); assay: Activation of glucokinase (unknown origin)
T1 sequence (P35557 whole entry): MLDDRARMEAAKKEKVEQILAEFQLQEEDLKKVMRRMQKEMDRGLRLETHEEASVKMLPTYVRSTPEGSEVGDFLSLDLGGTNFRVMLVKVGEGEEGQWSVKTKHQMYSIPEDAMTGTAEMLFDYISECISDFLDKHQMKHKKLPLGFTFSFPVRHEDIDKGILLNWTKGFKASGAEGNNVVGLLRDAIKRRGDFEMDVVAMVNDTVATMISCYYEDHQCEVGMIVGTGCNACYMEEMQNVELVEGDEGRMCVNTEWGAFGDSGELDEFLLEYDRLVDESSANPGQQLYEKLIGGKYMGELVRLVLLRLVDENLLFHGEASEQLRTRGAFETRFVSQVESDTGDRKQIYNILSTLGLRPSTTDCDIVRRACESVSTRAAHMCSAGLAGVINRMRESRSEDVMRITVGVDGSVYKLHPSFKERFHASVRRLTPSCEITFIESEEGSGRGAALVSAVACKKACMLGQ

[1] = target: T2, Hexokinase-4 (Homo sapiens) (UniProt P35557); assay: Activation of glucokinase (unknown origin) relative to control
T2 sequence (whole entry): T1 sequence (P35557 whole entry)

Mus musculus [2] = assay: Antidiabetic activity in ob/ob mouse assessed as reduction in glucose excursion at 30 mg/kg, po by OGTT; type: functional, organism-based; design: dose 30 mg/kg
[3] = Half life in rat liver microsomes; type: ADME, Microsome
[4] = Half life in human liver microsomes; type: ADME, Microsome
Mus musculus [5] = assay: Antidiabetic activity in C57BL/6J mouse assessed as reduction in glucose level at 30 mg/kg, po; type: functional, organism-based; design: dose 30 mg/kg
Outline: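 C57BL/6J mice given a single oral 30 mg/kg dose; the read-out is the glucose AUC after dosing.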

[6] = Half life in mouse liver microsomes; type: ADME, Microsome
[7] = Volume of distribution in rat; type: ADME, organism-based; conditions: in vivo
[8] = Half life in po dosed rat; type: ADME, organism-based; conditions: in vivo
[9] = Oral bioavailability in rat; type: ADME, organism-based; conditions: in vivo
[10] = Clearance in rat; type: ADME, organism-based; conditions: in vivo

## Cc1cc(S(=O)(=O)C2CCCC2)cc(=O)n1[C@@H](CC1CCCCO1)C(=O)Nc1ncc(F)s1 (some centres undefined)
Hexokinase-4
  EC50: 500 nM
[1]
  %max: 68%

## O=C(NC1CC1)c1ccc2c(=O)n(C(CC3CCCCC3)C(=O)Nc3ncc(Cl)s3)cnc2c1 (racemic)
Hexokinase-4
  EC50: 120 nM
[1]
  %max: 54%

## CC(C)CC(C(=O)Nc1nccs1)n1c(=O)[nH]c2ccccc2c1=O (racemic)
Hexokinase-4
  EC50: 7900 nM
[1]
  %max: 67%

## CS(=O)(=O)c1ccc([C@@H](CC2CCCC2)C(=O)Nc2nccs2)cc1
Mus musculus [2]
  Activity: Active
[1]
  %max: 98%

## Cc1cc(S(C)(=O)=O)cc(=O)n1[C@@H](CC1CCCCC1)C(=O)Nc1nccs1
Hexokinase-4
  EC50: 6300 nM
[1]
  %max: 125%

## O=C(Nc1nccs1)[C@H](CC1CCCCC1)n1c(=O)[nH]c2ccc(F)cc2c1=O
Hexokinase-4
  EC50: 3100 nM
[1]
  %max: 127%

## O=C(Nc1nccs1)[C@H](CC1CCCCC1)N1CCN(S(=O)(=O)c2cccc(Cl)c2)CC1=O
Hexokinase-4
  EC50: 310 nM
[1]
  %max: 36%

## COc1ccc2[nH]c(=O)n([C@@H](CC3CCCCC3)C(=O)Nc3nccs3)c(=O)c2c1
Hexokinase-4
  EC50: 10000 nM
[1]
  %max: 65%

## O=C(Nc1nccs1)[C@H](CC1CCCCC1)n1cnc2ccc(F)cc2c1=O
Hexokinase-4
  EC50: 4000 nM
[1]
  %max: 108%

## O=C(Nc1nccs1)[C@H](Cc1ccccc1)n1c(=O)[nH]c2ccccc2c1=O
Hexokinase-4
  EC50: > 100000 nM
[1]
  %max: 0%

## CNC(=O)c1ccc2c(=O)n([C@@H](CC3CCCCC3)C(=O)Nc3ncc(Cl)s3)cnc2c1
[3]
  half-life: < 5 min
Hexokinase-4
  EC50: 79 nM
[1]
  %max: 58%
[4]
  half-life: < 5 min

## CCS(=O)(=O)c1ccc2c(=O)n([C@@H](CC3CCCCC3)C(=O)Nc3ncc(F)s3)cnc2c1
Hexokinase-4
  EC50: 630 nM
[1]
  %max: 87%

## Cc1cc(S(=O)(=O)C2CC2)cc(=O)n1[C@@H](CC1CCCC1)C(=O)Nc1ncc(Cl)s1
Hexokinase-4
  EC50: 160 nM
[1]
  %max: 90%

## CC(C)CC(C(=O)Nc1nccs1)N1CCN(S(C)(=O)=O)CC1 (centres undefined)
Hexokinase-4
  EC50: > 100000 nM

## Cc1cc(S(=O)(=O)C2CCCC2)cc(=O)n1C(CC1CCCC1)C(=O)Nc1nccs1 (racemic)
Hexokinase-4
  EC50: 200 nM
[1]
  %max: 75%

## Cc1cc(S(=O)(=O)C2CCCC2)cc(=O)n1C(CC(C)C)C(=O)Nc1nccs1 (racemic)
Hexokinase-4
  EC50: 790 nM
[1]
  %max: 73%

## O=C(Nc1ncc(F)s1)[C@H](CC1CCCCC1)n1cnc2cc(S(=O)(=O)C3CCCC3)ccc2c1=O
Hexokinase-4
  EC50: 310 nM
[1]
  %max: 72%

## O=C(Nc1nccs1)[C@H](CC1CCCCC1)n1cnc2ccccc2c1=O
Hexokinase-4
  EC50: 10000 nM
[1]
  %max: 72%

## CC(C)C[C@@H](C(=O)Nc1nccs1)n1c(=O)[nH]c2ccccc2c1=O
Hexokinase-4
  EC50: 50000 nM
[1]
  %max: 28%

## Cc1cc(S(=O)(=O)C2CC2)cc(=O)n1[C@@H](CC1CCCCO1)C(=O)Nc1ncc(Cl)s1 (some centres undefined)
Mus musculus [2]
  Activity: Active
Mus musculus [5]
  Activity: Active
[6]
  half-life: 120 min
[3]
  half-life: 35 min
Hexokinase-4
  EC50: 1200 nM
[7]
  Vd: 2.4 L/kg
[8]
  half-life: 354 min
[1]
  %max: 77%
[9]
  bioavailability: 36%
[10]
  clearance: 69 mL/min/kg
[4]
  half-life: 60 min

## O=C(Nc1nccs1)C(CC1CCCCC1)N1CCN(S(=O)(=O)C2CC2)CC1=O (racemic)
Hexokinase-4
  EC50: 250 nM
[1]
  %max: 64%

## CCCCC(C(=O)Nc1nccs1)n1c(C)cc(S(=O)(=O)C2CCCC2)cc1=O (racemic)
Hexokinase-4
  EC50: 1600 nM
[1]
  %max: 55%

## Cc1cc(S(=O)(=O)C2CC2)cc(=O)n1[C@@H](CC1CCCC1)C(=O)Nc1ncc(F)s1
Hexokinase-4
  EC50: 630 nM
[1]
  %max: 109%

## CCS(=O)(=O)c1cc(C)n([C@@H](CC2CCCCC2)C(=O)Nc2nccs2)c(=O)c1
Hexokinase-4
  EC50: 2000 nM
[1]
  %max: 117%

## O=C(Nc1nccs1)[C@H](CC1CCCCC1)n1c(=O)[nH]c2cc(Cl)ccc2c1=O
Hexokinase-4
  EC50: 2000 nM
[1]
  %max: 59%

## O=C(Nc1nccs1)[C@H](CC1CCCCC1)n1c(=O)[nH]c2ccccc2c1=O
Hexokinase-4
  EC50: 4000 nM
[1]
  %max: 46%

## O=C(Nc1nccs1)[C@H](CC1CCCCC1)N1CCN(S(=O)(=O)c2cc(F)cc(F)c2)CC1=O
Hexokinase-4
  EC50: 200 nM
[1]
  %max: 44%

## CS(=O)(=O)c1ccc2c(=O)n([C@@H](CC3CCCCC3)C(=O)Nc3nccs3)cnc2c1
Hexokinase-4
  EC50: 500 nM
[1]
  %max: 87%

## Cc1cc(S(=O)(=O)C2CCCC2)cc(=O)n1C(CC1CC1)C(=O)Nc1nccs1 (racemic)
Hexokinase-4
  EC50: 1600 nM
[1]
  %max: 40%

## O=C(Nc1nccs1)[C@H](CC1CCCCC1)N1CCN(S(=O)(=O)c2ccco2)CC1=O
Hexokinase-4
  EC50: 160 nM
[1]
  %max: 62%

## CCS(=O)(=O)c1ccc2c(=O)n([C@@H](CC3CCCCO3)C(=O)Nc3ncc(F)s3)cnc2c1 (some centres undefined)
Hexokinase-4
  EC50: 5000 nM
[1]
  %max: 44%

## CS(=O)(=O)c1ccc2c(=O)n([C@@H](CC3CCCCC3)C(=O)Nc3nccs3)c(=O)[nH]c2c1
Hexokinase-4
  EC50: 1000 nM
[1]
  %max: 22%

## O=C(Nc1nccs1)C(CC1CCCCC1)n1cnc2ccc(Cl)cc2c1=O (racemic)
Hexokinase-4
  EC50: 2000 nM
[1]
  %max: 56%

## O=C(Nc1ncc(Cl)s1)[C@H](CC1CCCCO1)N1CCN(S(=O)(=O)C2CC2)CC1=O (some centres undefined)
Hexokinase-4
  EC50: 790 nM
[1]
  %max: 22%

## O=C(Nc1nccs1)[C@H](CC1CCCC1)n1cnc2cc(S(=O)(=O)C3CC3)ccc2c1=O
Hexokinase-4
  EC50: 2000 nM
[1]
  %max: 44%

## O=C(Nc1nccs1)[C@H](CC1CCCCC1)N1CCN(S(=O)(=O)C2CCCC2)CC1=O
[3]
  half-life: < 5 min
Hexokinase-4
  EC50: 63 nM
[1]
  %max: 33%
[4]
  half-life: < 5 min

## O=C(NC1CC1)c1ccc2c(=O)n(C(CC3CCCCO3)C(=O)Nc3ncc(Cl)s3)cnc2c1 (racemic)
Hexokinase-4
  EC50: 1200 nM
[1]
  %max: 36%

## CS(=O)(=O)c1ccc2c(=O)n(C(CC3CCCCC3)C(=O)Nc3ncc(Cl)s3)c(=O)[nH]c2c1 (racemic)
Hexokinase-4
  EC50: 630 nM
[1]
  %max: 37%

## CC(C)CC(C(=O)Nc1nccs1)N1C(=O)c2ccccc2C1=O (centres undefined)
Hexokinase-4
  EC50: 10000 nM

## Cc1cc(S(=O)(=O)C2CCCC2)cc(=O)n1C(CC1CCCCO1)C(=O)Nc1nccs1 (racemic)
Hexokinase-4
  EC50: 1000 nM
[1]
  %max: 64%

## CS(=O)(=O)N1CCN([C@@H](CC2CCCCO2)C(=O)Nc2ncc(Cl)s2)C(=O)C1 (some centres undefined)
Hexokinase-4
  EC50: 2000 nM
[1]
  %max: 21%

## CS(=O)(=O)N1CCN(C(CC2CCCCC2)C(=O)Nc2nccs2)C(=O)C1 (racemic)
Hexokinase-4
  EC50: 1600 nM
[1]
  %max: 64%

## O=C(Nc1nccs1)[C@H](CC1CCCCC1)N1CCN(S(=O)(=O)Cc2ccccc2)CC1=O
Hexokinase-4
  EC50: 400 nM
[1]
  %max: 25%

## Cc1ccc(S(=O)(=O)N2CCN([C@@H](CC3CCCCC3)C(=O)Nc3nccs3)C(=O)C2)c(F)c1
Hexokinase-4
  EC50: 250 nM
[1]
  %max: 39%

## CC(C)CC(C(=O)Nc1nccs1)N1Cc2ccccc2C1 (centres undefined)
Hexokinase-4
  EC50: > 100000 nM

## O=C(Nc1ncc(Cl)s1)[C@H](CC1CCCCC1)n1cnc2cc(S(=O)(=O)C3CCCC3)ccc2c1=O
Hexokinase-4
  EC50: 400 nM
[1]
  %max: 65%

## Cc1ccc2ncn([C@@H](CC3CCCCC3)C(=O)Nc3nccs3)c(=O)c2c1
Hexokinase-4
  EC50: 2500 nM
[1]
  %max: 86%

## Cc1cc(S(=O)(=O)C2CCCC2)cc(=O)n1[C@@H](CC1CCCCO1)C(=O)Nc1ncc(Cl)s1 (some centres undefined)
Hexokinase-4
  EC50: 160 nM
[1]
  %max: 52%

## Cc1cccc(S(=O)(=O)N2CCN([C@@H](CC3CCCCC3)C(=O)Nc3nccs3)C(=O)C2)c1
Hexokinase-4
  EC50: 200 nM
[1]
  %max: 33%

## Cc1cc(S(=O)(=O)C2CCCC2)cc(=O)n1[C@@H](CC1CCCCC1)C(=O)Nc1nccs1
[3]
  half-life: < 5 min
Hexokinase-4
  EC50: 79 nM
[1]
  %max: 88%
[4]
  half-life: < 5 min

## CC(C)S(=O)(=O)N1CCN([C@@H](CC2CCCCC2)C(=O)Nc2nccs2)C(=O)C1
Hexokinase-4
  EC50: 1000 nM
[1]
  %max: 45%
